Measured values from ChEMBL document CHEMBL5058577, “EUbOPEN Chemogenomics Library 2 (Multiplex)” (2022).

System: HEK-293T
Experiment: Multiplex assay against HEK293T
Assay type: toxicity, cell-based
Conditions: human
Procedure, shortened: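 Live cells carried four stains from seeding: Hoechst33342, BioTracker Green Microtubule Cytoskeleton Dye, MitoTracker Red and Annexin V Alexa Fluor 680. They were imaged on a CQ1 microscope at 37°C and 5% CO2 after compound addition. Using CellPathfinder machine-learning gating, cells were split into Hoechst high-intensity objects or normal cells, normal cells into healthy, pyknosed or fragmented nuclei, and pyknosed cells into mitotic or apoptotic; tubulin, mitochondrial-mass and membrane-permeability phenotypes are per cents of healthy-nucleus cells.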

[1] = 12 h, 1 µM, compound concentration 1 uM, replicate 1
[2] = 12 h, 1 µM, compound concentration 1 uM, replicate 2
[3] = 12 h, 10 µM, compound concentration 10 uM, replicate 1
[4] = 12 h, 10 µM, compound concentration 10 uM, replicate 2
[5] = 24 h, 1 µM, compound concentration 1 uM, replicate 1
[6] = 24 h, 1 µM, compound concentration 1 uM, replicate 2
[7] = 24 h, 10 µM, compound concentration 10 uM, replicate 1
[8] = 24 h, 10 µM, compound concentration 10 uM, replicate 2
[9] = 48 h, 1 µM, compound concentration 1 uM, replicate 1
[10] = 48 h, 1 µM, compound concentration 1 uM, replicate 2
[11] = 48 h, 10 µM, compound concentration 10 uM, replicate 1
[12] = 48 h, 10 µM, compound concentration 10 uM, replicate 2

CCCOc1ccc2[nH]cc(C3=CCNCC3)c2n1.Cl
Population Apoptotic (%) [1]: 32% | Population Fragmented Nuclei (%) [1]: 5% | Population Healthy Nuclei (%) [1]: 81% | Population Hoechst High Intensity Objects (%) [1]: 5% | Population Membrane Permeable-Phenotype (%) [1]: 0% | Population Mitochondria Different-Phenotype (%) [1]: 41% | Population Mitotic Cells (%) [1]: 68% | Population Normal (%) [1]: 94% | Population Pyknosed Nuclei (%) [1]: 12% | Population Tubulin-Different-Phenotype (%) [1]: 39% | Total Cell Count [1]: 416 | Population Apoptotic (%) [2]: 44% | Population Fragmented Nuclei (%) [2]: 6% | Population Healthy Nuclei (%) [2]: 82% | Population Hoechst High Intensity Objects (%) [2]: 4% | Population Mitochondria Different-Phenotype (%) [2]: 52% | Population Mitotic Cells (%) [2]: 55% | Population Normal (%) [2]: 95% | Population Pyknosed Nuclei (%) [2]: 10% | Population Tubulin-Different-Phenotype (%) [2]: 21% | Total Cell Count [2]: 344 | Population Apoptotic (%) [3]: 43% | Population Fragmented Nuclei (%) [3]: 5% | Population Healthy Nuclei (%) [3]: 78% | Population Hoechst High Intensity Objects (%) [3]: 10% | Population Membrane Permeable-Phenotype (%) [3]: 0% | Population Mitochondria Different-Phenotype (%) [3]: 58% | Population Mitotic Cells (%) [3]: 56% | Population Normal (%) [3]: 89% | Population Pyknosed Nuclei (%) [3]: 15% | Population Tubulin-Different-Phenotype (%) [3]: 41% | Total Cell Count [3]: 446 | Population Apoptotic (%) [4]: 55% | Population Fragmented Nuclei (%) [4]: 6% | Population Healthy Nuclei (%) [4]: 82% | Population Hoechst High Intensity Objects (%) [4]: 4% | Population Mitochondria Different-Phenotype (%) [4]: 76% | Population Mitotic Cells (%) [4]: 44% | Population Normal (%) [4]: 95% | Population Pyknosed Nuclei (%) [4]: 11% | Total Cell Count [4]: 387 | Population Apoptotic (%) [5]: 28% | Population Fragmented Nuclei (%) [5]: 10% | Population Healthy Nuclei (%) [5]: 76% | Population Hoechst High Intensity Objects (%) [5]: 3% | Population Membrane Permeable-Phenotype (%) [5]: 0% | Population Mitochondria Different-Phenotype (%) [5]: 26% | Population Mitotic Cells (%) [5]: 71% | Population Normal (%) [5]: 96% | Population Pyknosed Nuclei (%) [5]: 12% | Population Tubulin-Different-Phenotype (%) [5]: 24% | Total Cell Count [5]: 558 | Population Apoptotic (%) [6]: 35% | Population Fragmented Nuclei (%) [6]: 9% | Population Healthy Nuclei (%) [6]: 80% | Population Hoechst High Intensity Objects (%) [6]: 2% | Population Membrane Permeable-Phenotype (%) [6]: 1% | Population Mitochondria Different-Phenotype (%) [6]: 29% | Population Mitotic Cells (%) [6]: 64% | Population Normal (%) [6]: 97% | Population Pyknosed Nuclei (%) [6]: 9% | Population Tubulin-Different-Phenotype (%) [6]: 14% | Total Cell Count [6]: 425 | Population Apoptotic (%) [7]: 39% | Population Fragmented Nuclei (%) [7]: 12% | Population Healthy Nuclei (%) [7]: 74% | Population Hoechst High Intensity Objects (%) [7]: 7% | Population Membrane Permeable-Phenotype (%) [7]: 0% | Population Mitochondria Different-Phenotype (%) [7]: 50% | Population Mitotic Cells (%) [7]: 60% | Population Normal (%) [7]: 92% | Population Pyknosed Nuclei (%) [7]: 12% | Population Tubulin-Different-Phenotype (%) [7]: 38% | Total Cell Count [7]: 583 | Population Apoptotic (%) [8]: 51% | Population Fragmented Nuclei (%) [8]: 6% | Population Healthy Nuclei (%) [8]: 81% | Population Hoechst High Intensity Objects (%) [8]: 3% | Population Mitochondria Different-Phenotype (%) [8]: 63% | Population Mitotic Cells (%) [8]: 48% | Population Normal (%) [8]: 96% | Population Pyknosed Nuclei (%) [8]: 11% | Population Tubulin-Different-Phenotype (%) [8]: 34% | Total Cell Count [8]: 502 | Population Apoptotic (%) [9]: 17% | Population Fragmented Nuclei (%) [9]: 13% | Population Healthy Nuclei (%) [9]: 79% | Population Hoechst High Intensity Objects (%) [9]: 2% | Population Membrane Permeable-Phenotype (%) [9]: 0% | Population Mitochondria Different-Phenotype (%) [9]: 15% | Population Mitotic Cells (%) [9]: 82% | Population Normal (%) [9]: 97% | Population Pyknosed Nuclei (%) [9]: 6% | Population Tubulin-Different-Phenotype (%) [9]: 12% | Total Cell Count [9]: 872 | Population Apoptotic (%) [10]: 38% | Population Fragmented Nuclei (%) [10]: 9% | Population Healthy Nuclei (%) [10]: 82% | Population Hoechst High Intensity Objects (%) [10]: 1% | Population Membrane Permeable-Phenotype (%) [10]: 1% | Population Mitochondria Different-Phenotype (%) [10]: 20% | Population Mitotic Cells (%) [10]: 61% | Population Normal (%) [10]: 98% | Population Pyknosed Nuclei (%) [10]: 7% | Population Tubulin-Different-Phenotype (%) [10]: 9% | Total Cell Count [10]: 657 | Population Apoptotic (%) [11]: 35% | Population Fragmented Nuclei (%) [11]: 14% | Population Healthy Nuclei (%) [11]: 76% | Population Hoechst High Intensity Objects (%) [11]: 6% | Population Membrane Permeable-Phenotype (%) [11]: 0% | Population Mitochondria Different-Phenotype (%) [11]: 41% | Population Mitotic Cells (%) [11]: 64% | Population Normal (%) [11]: 93% | Population Pyknosed Nuclei (%) [11]: 8% | Population Tubulin-Different-Phenotype (%) [11]: 23% | Total Cell Count [11]: 776 | Population Apoptotic (%) [12]: 26% | Population Fragmented Nuclei (%) [12]: 13% | Population Healthy Nuclei (%) [12]: 80% | Population Hoechst High Intensity Objects (%) [12]: 5% | Population Mitochondria Different-Phenotype (%) [12]: 37% | Population Mitotic Cells (%) [12]: 73% | Population Normal (%) [12]: 94% | Population Pyknosed Nuclei (%) [12]: 6% | Population Tubulin-Different-Phenotype (%) [12]: 20% | Total Cell Count [12]: 733
